Only some compounds are listed: those with a hit (about 2.7% of all), similar ones and a draw of the others.
NTR1 ag = activates human neurotensin receptor 1 | P30989 | NTR1-U2OS beta-arrestin-GFP spot imaging, agonist mode | activation, % at 20 µM | 330,000 tested, 0.17% active;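 active means activation at or above 40% of the spot to cytoplasm intensity ratio, with at least 20 cells analyzed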;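 further: 0% = DMSO without peptide and 100% = 100 nM NTR1 peptide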
Target sequence (P30989 whole entry, looked up): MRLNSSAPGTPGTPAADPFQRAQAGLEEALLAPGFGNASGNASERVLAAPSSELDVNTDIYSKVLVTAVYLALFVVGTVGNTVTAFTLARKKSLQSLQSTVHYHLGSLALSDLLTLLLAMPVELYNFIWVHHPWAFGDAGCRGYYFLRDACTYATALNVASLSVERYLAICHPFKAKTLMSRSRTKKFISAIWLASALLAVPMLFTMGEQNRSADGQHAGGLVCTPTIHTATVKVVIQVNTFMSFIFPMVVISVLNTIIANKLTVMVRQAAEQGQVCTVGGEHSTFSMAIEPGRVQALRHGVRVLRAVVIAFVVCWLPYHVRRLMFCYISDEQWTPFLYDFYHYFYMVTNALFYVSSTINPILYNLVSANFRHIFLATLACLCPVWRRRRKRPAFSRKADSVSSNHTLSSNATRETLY
MC4R barr agon = human MC4R agonism via beta-arrestin | P32245 | activation, % at 8.9 µM | AID 540308 | U2OS MC4R beta-arrestin complementation, luminescence; percent of melanotan II response, DMSO zero | 360,000 tested, 0.98% active;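 active means activation above a per-plate cutoff, the mean activation of sample wells on that plate plus 3 SD, cut at about 8% in these data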
PREPL inh = inhibitors of human prolyl oligopeptidase-like enzyme PREPL | Q4J6C6 | recombinant PREPL, fluorescence polarization activity-based probe | inhibition, % at 5.96 µM | 320,000 tested, 0.68% active | AID 2751; in the data active means inhibition above about 43%;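 further: 0% = enzyme with DMSO and 100% = wells lacking enzyme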
Hep lipid drop = modulators of hepatic lipid droplet formation; AML12 mouse hepatocytes, oleate lipid droplets, BODIPY imaging; inhibition, % at 6.5 µM; AID 1656; 240,000 tested, 0.4% active;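 active means lipid droplet intensity inhibited by at least 50%, with more than 500 cells counted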
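Technique: fluorescence imaging, 20x objective, two fields per well / Assay system: AML12 hepatocytes (mouse) / Measure: % inhibition of lipid droplet signal / Doses: 6.5 µM single-point dosing / Incubation: overnight exposure / Reagent: 100 µM oleic acid challenge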
HTR2A ag = activates the mouse 5-HT2A serotonin receptor; CHO-K1 mHTR2A beta-arrestin complementation, luminescence; percent of 30 µM serotonin response; activation, % at 7.6 µM; P35363; AID 624169; 360,000 tested, 0.66% active;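 active means activation above a run cutoff, the mean activation of all tested compounds plus 3 SD, cut at about 14% in these data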;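 further: 0% = plate median of compound wells and 100% = 30 µM serotonin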
MC4R antag cAMP = antagonists of human melanocortin 4 receptor (MC4R) | inhibition, % at 6.5 µM | AID 540295 | P32245 | 360,000 tested, 0.48% active | MC4R-expressing cells, MTII-stimulated cAMP, LANCE TR-FRET;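 active means inhibition above its plate's cutoff, the mean of tested wells on that plate plus 3 SD, cut at about 29% in these data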;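 further: 0% = Melanotan II alone and 100% = Melanotan II plus saturating MCL0020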
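Assay system: U2OS-MC4R stable cell line; Also added: Melanotan II; Technique: Eu-cAMP/anti-cAMP TR-FRET, emission 671 nm; Times: 30-min compound, 1-h challenge, 1-h detection, room temperature.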
* hit, by the source's call; x = no result given.

SMILES | NTR1 ag | MC4R barr agon | PREPL inh | Hep lipid drop | HTR2A ag | MC4R antag cAMP
Cc1cc2ccccn2c1C(=O)Nc1cccc(Cl)c1 | 9 | 5 | 9 | -4 | 1 | 5
COc1cc(NC(=S)NC(=O)c2ccccc2F)ccc1NC(=O)c1ccco1 | -1 | 9.1* | -2 | -10 | 1 | 2
Cc1ccc(-c2csc3nc4c5ccccc5c(NCCCN5CCOCC5)nn4c(=O)c23)cc1 | 24 | x | -30 | -2 | x | x
O=C(NCCC1=CCCCC1)C(c1ccccc1)c1ccccc1 | 4 | 8.5* | 6 | x | -8 | 2
Cc1ccc(N2C(=O)C3C4C=CC(C4)C3C2=O)cc1C (configuration not stated) | 0 | -2 | 15 | x | 2 | 10
CC(C)c1ccc(S(=O)(=O)Nc2ccc(-n3cnnn3)cc2)cc1 | 1 | -1 | x | x | -8 | 8
CCCCN(Cc1ccco1)C(=O)c1cc2c(=O)[nH]c3ccc(C)cc3c2s1 | 29 | 36* | -57 | x | 3 | 8
O=S(=O)(NC1CC1)c1ccc(S(=O)(=O)N2CCCC3(CCCCC3)C2)cc1 | 2 | 9.8* | 0 | 8 | -1 | 10
Fc1ccc(-c2ccc3c(c2)C2CC3CCN2)cc1 (configuration not stated) | x | 3 | x | x | 5 | 1
O=S(=O)(Nc1nc(SCc2ccc(Cl)cc2)n[nH]1)c1ccccc1 | 4 | 2 | -12 | -8 | -3 | 5
COC(=O)c1cc(C(=O)OC)cc(-n2c(C)cc(C(=O)COC(=O)CNS(=O)(=O)c3ccc(C)cc3)c2C)c1 | 3 | -1 | -11 | -8 | -5 | 14
O=C(COc1ccc(-n2cnnn2)cc1)Nc1ccc(F)c(Cl)c1 | 0 | -2 | 3 | x | -7 | 0
CCOc1ccc(CCNC(=O)CS(=O)Cc2nc(-c3ccc(C)cc3)oc2C)cc1OCC (configuration not stated) | 1 | -3 | 11 | 46 | -1 | 3
Cc1ccc(S(=O)(=O)NC(C)(C)C)cc1C(=O)OCC(=O)N1CCCC1=O | 0 | -3 | -3 | x | 7 | 18
COc1ccc(CC(N)c2csc(NC(=O)c3cccc(OC(F)(F)F)c3)n2)cc1 (configuration not stated) | x | 8.9* | x | x | -2 | -12
CCCCCCc1cc2cc(S(=O)(=O)c3ccc(F)c(Cl)c3)c(=O)oc2cc1O | 6 | 8.8* | 5 | -34 | 8 | 4
Cc1cc(C(=O)N2CCc3c([nH]c4ccccc34)C2c2cccc(Cl)c2)nn1C (configuration not stated) | 7 | 0 | -1 | 67* | -4 | 1
COCCn1c(=O)[nH]c(=O)c2c(C(F)(F)F)cc(-c3cccs3)nc21 | 22 | -1 | 3 | 10 | -2 | 21
O=C(O)C(CCc1ccccc1)N1C(=O)c2ccccc2C1=O (configuration not stated) | x | 0 | x | x | 6 | 12
CCOC(=O)C1=C(C)NC(=O)NC1c1ccc(OC(=O)c2ccco2)c(OC)c1 (configuration not stated) | -1 | -3 | 67* | x | -2 | 4
O=C(CCc1nc2ccccc2c(=O)[nH]1)NNC(=O)COc1cccc(F)c1 | 1 | 2 | 0 | x | 5 | 0
CCOc1ccc(NC(=O)/C(C#N)=C\c2ccc(N3CCCC3)c(C)c2)cc1 | x | 13* | x | x | -3 | 0
COc1ccc(-c2c(-c3cc(OC)cc(OC)c3)n(C)c3ccc(Br)cc23)cc1 | 3 | -2 | 8 | x | -1 | 3
Cc1cccc(C)c1NC(=O)c1cccc(COc2cc(Cl)ccc2Cl)c1 | 1 | 12* | 10 | -1 | 2 | -4
CCN(CC)S(=O)(=O)c1cc(NC(=O)c2ccc3c(c2)NC(=O)C(C)S3)ccc1C (configuration not stated) | 8 | 1 | -3 | x | -5 | 11
O=C(Nc1cccc(-c2nc3ccccc3[nH]2)c1)c1cccc(NC(=O)c2ccco2)c1 | 41* | 2 | -4 | -8 | 0 | 8
CCOc1cc(CNc2cccc3ccccc23)cc(Br)c1OCC(=O)NC(C)(C)C | 6 | -3 | 57* | -1 | -6 | -10
Cc1ccc(COc2ccc(/C=N/NC(=O)c3nnn(-c4nonc4N)c3COc3ccc(F)cc3)cc2)cc1 | 5 | -2 | 9 | -4 | 0 | 3
CCCn1c(CCNc2nc(-c3cccc(Br)c3)cs2)nc2ccccc21 | x | 8.4* | x | x | 0 | 9
O=C(NCc1cccnc1)/C(=C/c1ccc(-c2cccc(Cl)c2)o1)S(=O)(=O)c1ccccc1 | 42* | 1 | 1 | x | 6 | 1
